The record followed here is ChEMBL document CHEMBL3044971, “Dialkoxybenzene and dialkoxyallylbenzene feeding and oviposition deterrents against the cabbage looper, Trichoplusia ni: potential insect behavior control agents” (J Agric Food Chem, 2010).

Series [1] deals with Trichoplusia ni. Particulars: in vivo, 24 h.
Series [2] concerns Trichoplusia ni. Description: Feeding deterrent activity against freshly molted third-instar larval stage of Trichoplusia ni (cabbage looper) in compound pretreated cabbage leaves at 50 ug/cm2 after 3 to 5 hr by leaf disk choice bioassay. The class given is functional. Put shortly: (§1)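 Leaf-disk choice test on greenhouse cabbage (Stonehead) leaves from 5-6-week plants. Freshly molted third-instar T. ni from a diet-reared colony (>50 generations) were starved 4-5 h. One disk had 10 μL test solution painted on each side, the other carrier solvent only. There were 25 larvae per treatment. Run ended at ~50% control disk eaten (3-5 h). Deterrence = (C−T)/(C+T)×100 from consumed areas.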

The test system of series [3] is Trichoplusia ni. Description: Oviposition deterrent activity against adult female Trichoplusia ni (cabbage looper) moths introduced along with male moths into oviposition cage containing compound pretreated cabbage leaves assessed as eggs laying on the leaf disks at 0.25% after 48 hr. In kind it is functional. In a few lines: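 Choice test: one male and one female moth were caged with a control and a treated cabbage leaf (~100-110 cm²). Each side was sprayed with 0.5 mL MeOH or methanolic test solution at 0.25%. Values are mean ± SE, N = 35-40.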

For series [4], the system named is Trichoplusia ni. Nature of the series: Feeding deterrent activity against freshly molted third-instar larval stage of Trichoplusia ni (cabbage looper) in compound pretreated cabbage leaves after 3 to 5 hr by leaf disk choice bioassay. The class given is functional, organism-based. Put shortly: as §1

As a reminder, the mortality is the percentage killed. Higher therefore signals fewer survivors. `C=CCc1cc(OCCCC)ccc1OCCC` returned a mortality in the series with Trichoplusia ni [1] of 17%. Besides, the Activity with Trichoplusia ni [2] is reported as 65%; with Trichoplusia ni [3], 21%. In addition, in the series on Trichoplusia ni [4], the DC50 was 33 microg/cm2.
On the same counts, the results for `C=CCc1cc(OCCC(C)C)ccc1OCCC` are 17%, 65%, 21% and 33 microg/cm2.
For `C=CCc1cc(OCCC)ccc1OCCC`, the mortality in the series with Trichoplusia ni [1] came out at 17%. In addition, the values for the Activity with Trichoplusia ni [2] and in the series on Trichoplusia ni [3] were 65% and 21%, respectively. Also, in the series with Trichoplusia ni [4], the DC50 is 33 microg/cm2.
On the same counts, the results for `C=CCc1cc(OCC)ccc1OCCC` are 17%, 65%, 21% and 33 microg/cm2.
`C=CCc1cc(OC)ccc1OC` showed a mortality in the series with Trichoplusia ni [1] of 17%. The figures for the Activity with Trichoplusia ni [2] and with Trichoplusia ni [3] were 80% and 14%, respectively. Moreover, the DC50 with Trichoplusia ni [4] is given as 20 microg/cm2.
With `C=CCOc1ccccc1OCCCC` [1-allyloxy-2-butoxybenzene], the mortality in the series on Trichoplusia ni [1] is reported as 19%. Also, the results for the Activity with Trichoplusia ni [2] and in the series on Trichoplusia ni [3] were 92% and 35%, respectively. Also, the DC50 with Trichoplusia ni [4] is 17 microg/cm2.
On the same counts, the results for `C=CCOc1ccccc1OCCC` [1-allyloxy-2-propoxybenzene] are 10%, 96%, 12% and 12 microg/cm2.
On the same counts, the results for `C=CCOc1ccc(OC)cc1` [1-allyloxy-4-methoxybenzene] are 6%, 62%, 13% and 30 microg/cm2.
`COc1cccc(OCCC(C)C)c1` [1-isopentyloxy-3-methoxybenzene]: the mortality in the series on Trichoplusia ni [1] was 30%. For the same compound, the results for the Activity in the series on Trichoplusia ni [2] and in the series with Trichoplusia ni [3] were 89% and 30%, respectively. Besides, the DC50 in the series with Trichoplusia ni [4] was determined as 29 microg/cm2.
Compound `CCCCOc1ccccc1OCCC` [1-propoxy-2-butoxybenzene] gave a mortality in the series with Trichoplusia ni [1] of 19%. The Activity in the series with Trichoplusia ni [2] is 98%; with Trichoplusia ni [3], 37%. Also, the DC50 in the series on Trichoplusia ni [4] came out at 21 microg/cm2.
On to `CCCOc1cccc(OCCC(C)C)c1` [3-PROPOXY-1-ISOPENTOXYBENZENE], for which the mortality in the series with Trichoplusia ni [1] was determined as 10%. The results for the Activity in the series with Trichoplusia ni [2] and with Trichoplusia ni [3] were 97% and 9%, respectively. The DC50 in the series on Trichoplusia ni [4] turned out to be 17 microg/cm2.
As for `CCCOc1ccc(OCC)cc1` [4-ETHOXY-1-PROPOXYBENZENE], the mortality in the series with Trichoplusia ni [1] is 17%. The Activity came out at 100% in the series with Trichoplusia ni [2] and 10% in the series on Trichoplusia ni [3]. Besides, the DC50 in the series on Trichoplusia ni [4] is listed as 33.3 microg/cm2.
`C=CCOc1ccc(CC=C)cc1OC` [ALLYLEUGENOL] showed a mortality with Trichoplusia ni [1] of 18%. In addition, the Activity in the series with Trichoplusia ni [2] is 86%; with Trichoplusia ni [3], 16%. The DC50 with Trichoplusia ni [4] is listed as 15 microg/cm2.
For `CCN(CC)C(=O)c1cccc(C)c1` [DIETHYLTOLUAMIDE], in that order: 7%, 60%, 23% and 47 microg/cm2.
Take `C=CCc1ccc(OCC)c(OC)c1` [ETHYLEUGENOL]: the mortality in the series on Trichoplusia ni [1] is recorded as 35%. In addition, the Activity in the series on Trichoplusia ni [2] stood at 51%; in the series on Trichoplusia ni [3], 18%. The DC50 in the series with Trichoplusia ni [4] is given as 50 microg/cm2.
On to `C=CCc1ccc(OCCC(C)C)c(OC)c1` [ISOPENTYLEUGENOL], for which the mortality in the series with Trichoplusia ni [1] is on record as 28%. For the same compound, the figures for the Activity with Trichoplusia ni [2] and in the series with Trichoplusia ni [3] were 86% and 9%, respectively. Further, the DC50 in the series on Trichoplusia ni [4] is reported as 25 microg/cm2.
On the same counts, the results for `C=CCc1ccc(OCCCC)c(OC)c1` [N-BUTYLEUGENOL] are 15%, 92%, 34% and 12 microg/cm2.
In the series on Trichoplusia ni [1], `C=CCc1ccc(OCCC)c(OC)c1` [PROPYLEUGENOL] had a mortality of 37%. Also, the Activity with Trichoplusia ni [2] was 84%; in the series with Trichoplusia ni [3], 29%. The DC50 with Trichoplusia ni [4] is 19 microg/cm2.
